Calls of active or inactive are those of the source. The calls are words filed in the database; no cut-off is given here.
Tests used:
[1] = tested on: Splenocyte; assay: Immunomodulatory activity in C57BL/6 mouse splenocytes bearing TLR7 receptor assessed as IL6 release at 100 ug/ml after 24 hrs by ELISA; type: functional, cell-based
In short: (§1)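 C57BL/6 splenocytes in RPMI 1640 with 10% FBS, penicillin/streptomycin, 2 mM L-glutamine, plated at 5 × 10^6 cells/mL; compounds in PBS added, 37 °C for 24 h. Supernatant IL-12 and IL-6 by ELISA; representative of three independent experiments.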

[2] = molecular target: T1, Toll-like receptor 7 (Homo sapiens) (UniProt Q9NYK1); assay: Activation of human TLR7 expressed in HEK293XL assessed as fold induction of NF-kappaB activity at 50 ug/ml after 18 hrs by reporter gene assay relative to control
T1 sequence (whole entry): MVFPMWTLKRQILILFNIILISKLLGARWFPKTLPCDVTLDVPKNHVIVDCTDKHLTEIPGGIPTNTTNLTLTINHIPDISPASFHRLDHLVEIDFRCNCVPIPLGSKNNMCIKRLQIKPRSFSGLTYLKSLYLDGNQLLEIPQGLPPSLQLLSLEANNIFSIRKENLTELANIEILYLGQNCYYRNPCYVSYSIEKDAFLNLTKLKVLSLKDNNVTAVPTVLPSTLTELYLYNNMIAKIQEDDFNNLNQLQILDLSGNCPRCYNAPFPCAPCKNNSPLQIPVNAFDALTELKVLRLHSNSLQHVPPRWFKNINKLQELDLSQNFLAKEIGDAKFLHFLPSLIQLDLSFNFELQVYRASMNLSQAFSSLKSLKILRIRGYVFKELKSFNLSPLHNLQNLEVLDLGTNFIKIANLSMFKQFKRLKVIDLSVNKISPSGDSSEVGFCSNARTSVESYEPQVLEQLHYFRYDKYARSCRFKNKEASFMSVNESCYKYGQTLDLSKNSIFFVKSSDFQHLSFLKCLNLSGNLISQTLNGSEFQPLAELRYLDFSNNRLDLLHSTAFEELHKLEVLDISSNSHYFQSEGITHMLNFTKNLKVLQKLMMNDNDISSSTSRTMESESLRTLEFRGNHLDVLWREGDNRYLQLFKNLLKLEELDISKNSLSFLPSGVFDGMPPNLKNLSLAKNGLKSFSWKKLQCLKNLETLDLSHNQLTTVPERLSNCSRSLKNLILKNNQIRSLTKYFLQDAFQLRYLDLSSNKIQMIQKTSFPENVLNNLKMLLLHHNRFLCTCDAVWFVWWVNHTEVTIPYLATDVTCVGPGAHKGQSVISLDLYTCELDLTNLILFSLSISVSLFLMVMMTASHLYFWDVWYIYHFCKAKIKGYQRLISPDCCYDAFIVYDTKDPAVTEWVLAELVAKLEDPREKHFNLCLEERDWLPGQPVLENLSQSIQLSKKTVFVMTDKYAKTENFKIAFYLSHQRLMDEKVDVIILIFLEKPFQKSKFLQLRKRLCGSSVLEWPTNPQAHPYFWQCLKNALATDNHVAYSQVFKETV
In short: (§2)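 HEK293 cells stably expressing human TLR7 or TLR8, transiently transfected with SEAP reporter plasmid; medium replaced, SIMRA compounds added, 18 h incubation. Supernatant SEAP measured by QuantiBlue; expressed as fold increase in NF-κB activity over PBS control. Tabulated data at 50 μg/mL, representative of three independent experiments.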

[3] = tested on: Splenocyte; assay: Immunomodulatory activity in C57BL/6 mouse splenocytes bearing TLR7 receptor assessed as IL12 release at 100 ug/ml after 24 hrs by ELISA; type: functional, cell-based; in short: as §1
[4] = Metabolic stability in human serum assessed as full length product remaining after 10 mins by HPLC; type: ADME, cell-free; conditions: read-out: Stability
In short: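 About 0.5 A260 units compound in 1% human serum in PBS, 37 °C; aliquot taken at 10 min, analysed by anion-exchange HPLC for percent intact full-length product.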

[5] = molecular target: T2, Toll-like receptor 8 (Homo sapiens) (UniProt Q9NR97); assay: Activation of human TLR8 expressed in HEK293XL assessed as fold induction of NF-kappaB activity at 50 ug/ml after 18 hrs by reporter gene assay relative to control; in short: as §2
T2 sequence (whole entry): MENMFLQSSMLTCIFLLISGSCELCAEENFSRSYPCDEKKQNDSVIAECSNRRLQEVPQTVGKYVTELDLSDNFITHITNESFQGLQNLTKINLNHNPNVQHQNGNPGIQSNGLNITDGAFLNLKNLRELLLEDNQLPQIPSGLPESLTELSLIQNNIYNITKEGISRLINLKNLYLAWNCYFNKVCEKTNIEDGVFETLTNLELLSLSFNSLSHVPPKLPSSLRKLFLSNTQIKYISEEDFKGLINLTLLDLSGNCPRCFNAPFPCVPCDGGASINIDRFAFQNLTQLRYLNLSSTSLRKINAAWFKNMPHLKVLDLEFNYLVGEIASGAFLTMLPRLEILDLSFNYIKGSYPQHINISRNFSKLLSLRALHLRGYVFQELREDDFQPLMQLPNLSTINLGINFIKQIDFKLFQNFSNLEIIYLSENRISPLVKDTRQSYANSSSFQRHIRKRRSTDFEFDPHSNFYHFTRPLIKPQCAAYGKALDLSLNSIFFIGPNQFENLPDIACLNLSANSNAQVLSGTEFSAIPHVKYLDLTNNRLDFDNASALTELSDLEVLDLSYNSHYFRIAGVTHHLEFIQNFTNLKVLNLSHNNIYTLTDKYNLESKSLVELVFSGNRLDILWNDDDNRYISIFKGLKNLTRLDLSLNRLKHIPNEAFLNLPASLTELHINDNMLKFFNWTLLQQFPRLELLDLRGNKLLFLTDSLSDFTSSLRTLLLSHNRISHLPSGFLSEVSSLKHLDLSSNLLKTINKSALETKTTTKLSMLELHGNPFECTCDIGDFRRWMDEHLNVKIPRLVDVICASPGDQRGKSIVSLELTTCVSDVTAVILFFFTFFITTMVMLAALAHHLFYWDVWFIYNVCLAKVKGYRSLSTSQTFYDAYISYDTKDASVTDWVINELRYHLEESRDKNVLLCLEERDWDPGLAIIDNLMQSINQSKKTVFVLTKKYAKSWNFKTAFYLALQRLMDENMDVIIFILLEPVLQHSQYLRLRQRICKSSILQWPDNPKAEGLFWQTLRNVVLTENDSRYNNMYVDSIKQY

[6] = tested on: PBMC; assay: Immunomodulatory activity in human PBMC assessed as induction of TNFalpha at 100 ug/ml after 24 hrs; type: functional, cell-based
In short: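 Human PBMCs plated at 5 × 10^6 cells/mL; compounds dissolved in PBS added at various concentrations, 37 °C for 24 h. Supernatant cytokines/chemokines quantified with human Luminex multiplex kit.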

[7] = species on record: Homo sapiens; assay: Ratio of human TLR7 activity to human TLR8 activity
In short: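 TLR7/TLR8 ratio computed from fold NF-κB (SEAP reporter) activation in HEK293 cells stably expressing human TLR7 versus TLR8, compounds at 50 μg/mL, 18 h exposure; representative of three independent experiments.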

Activity [1]	fold change (FC) [2]	Activity [3]	remaining at 10 min [4]	fold change (FC) [5]	Ratio [7]	Compound	Activity [6]
Active	26.7	Active	83%	0.4	66.8	Nc1ccn([C@@H]2O[C@H](COP(=O)(S)O[C@H]3[C@@H](O)[C@H](n4ccc5c(=O)[nH]c(N)nc54)O[C@@H]3CO[C@H]3[C@@H](O)[C@H](n4cnc5c(N)ncnc54)O[C@@H]3COP(=O)(S)O[C@H]3[C@@H](O)[C@H](n4ccc5c(=O)[nH]c(N)nc54)O[C@@H]3COP(=O)(S)O[C@H]3[C@@H](O)[C@H](n4ccc(=O)[nH]c4=O)O[C@@H]3COP(=O)(S)O[C@H]3[C@@H](O)[C@H](n4ccc(N)nc4=O)O[C@@H]3COP(=O)(S)O[C@H]3[C@@H](O)[C@H](n4ccc5c(=O)[nH]c(N)nc54)O[C@@H]3COP(=O)(S)O[C@H]3[C@@H](O)[C@H](n4ccc(=O)[nH]c4=O)O[C@@H]3COP(=O)(S)O[C@H]3[C@@H](O)[C@H](n4ccc(=O)[nH]c4=O)O[C@@H]3CO)[C@@H](OP(=O)(S)OC[C@H]3O[C@@H](n4ccc(=O)[nH]c4=O)[C@H](O)[C@@H]3OP(=O)(S)OC[C@H]3O[C@@H](n4ccc(=O)[nH]c4=O)[C@H](O)[C@@H]3OP(=O)(S)OCC(O)COP(=O)(S)O[C@H]3[C@@H](O)[C@H](n4ccc(=O)[nH]c4=O)O[C@@H]3COP(=O)(S)O[C@H]3[C@@H](O)[C@H](n4ccc(=O)[nH]c4=O)O[C@@H]3COP(=O)(S)O[C@H]3[C@@H](O)[C@H](n4ccc(N)nc4=O)O[C@@H]3COP(=O)(S)O[C@H]3[C@@H](O)[C@H](n4ccc5c(=O)[nH]c(N)nc54)O[C@@H]3CO[C@H]3[C@@H](O)[C@H](n4cnc5c(N)ncnc54)O[C@@H]3COP(=O)(S)O[C@H]3[C@@H](O)[C@H](n4ccc5c(=O)[nH]c(N)nc54)O[C@@H]3COP(=O)(S)O[C@H]3[C@@H](O)[C@H](n4ccc(=O)[nH]c4=O)O[C@@H]3COP(=O)(S)O[C@H]3[C@@H](O)[C@H](n4ccc(N)nc4=O)O[C@@H]3COP(=O)(S)O[C@H]3[C@@H](O)[C@H](n4ccc5c(=O)[nH]c(N)nc54)O[C@@H]3COP(=O)(S)O[C@H]3[C@@H](O)[C@H](n4ccc(=O)[nH]c4=O)O[C@@H]3COP(=O)(S)O[C@H]3[C@@H](O)[C@H](n4ccc(=O)[nH]c4=O)O[C@@H]3CO)[C@H]2O)c(=O)n1 (some centres undefined)	415 pg/mL
Active	23.7	Active	79%	2	11.9	Nc1ccn([C@@H]2O[C@H](COP(=O)(S)O[C@H]3[C@@H](O)[C@H](n4cnc5c(N)ncnc54)O[C@@H]3CO)[C@@H](OP(=O)(S)OC[C@H]3O[C@@H](n4ccc(=O)[nH]c4=O)[C@H](O)[C@@H]3OP(=O)(S)OC[C@H]3O[C@@H](n4ccc(=O)[nH]c4=O)[C@H](O)[C@@H]3OP(=O)(S)OC[C@H]3O[C@@H](n4ccc5c(=O)[nH]c(N)nc54)[C@H](O)[C@@H]3OP(=O)(S)OC[C@H]3O[C@@H](n4cnc5c(N)ncnc54)[C@H](O)[C@@H]3OP(=O)(S)OC[C@H]3O[C@@H](n4cnc5c(N)ncnc54)[C@H](O)[C@@H]3OP(=O)(S)OC[C@H]3O[C@@H](n4ccc5c(=O)[nH]c(N)nc54)[C@H](O)[C@@H]3OP(=O)(S)OC[C@H]3O[C@@H](n4ccc(N)nc4=O)[C@H](O)[C@@H]3OP(=O)(S)OC[C@H]3O[C@@H](n4ccc(=O)[nH]c4=O)[C@H](O)[C@@H]3OP(=O)(S)OC[C@H]3O[C@@H](n4ccc(=O)[nH]c4=O)[C@H](O)[C@@H]3OP(=O)(S)OCC(O)COP(=O)(S)O[C@H]3[C@@H](O)[C@H](n4ccc(=O)[nH]c4=O)O[C@@H]3COP(=O)(S)O[C@H]3[C@@H](O)[C@H](n4ccc(=O)[nH]c4=O)O[C@@H]3COP(=O)(S)O[C@H]3[C@@H](O)[C@H](n4ccc(N)nc4=O)O[C@@H]3COP(=O)(S)O[C@H]3[C@@H](O)[C@H](n4ccc5c(=O)[nH]c(N)nc54)O[C@@H]3COP(=O)(S)O[C@H]3[C@@H](O)[C@H](n4cnc5c(N)ncnc54)O[C@@H]3COP(=O)(S)O[C@H]3[C@@H](O)[C@H](n4cnc5c(N)ncnc54)O[C@@H]3COP(=O)(S)O[C@H]3[C@@H](O)[C@H](n4ccc5c(=O)[nH]c(N)nc54)O[C@@H]3COP(=O)(S)O[C@H]3[C@@H](O)[C@H](n4ccc(=O)[nH]c4=O)O[C@@H]3COP(=O)(S)O[C@H]3[C@@H](O)[C@H](n4ccc(=O)[nH]c4=O)O[C@@H]3COP(=O)(S)O[C@H]3[C@@H](O)[C@H](n4ccc(N)nc4=O)O[C@@H]3COP(=O)(S)O[C@H]3[C@@H](O)[C@H](n4cnc5c(N)ncnc54)O[C@@H]3CO)[C@H]2O)c(=O)n1 (some centres undefined)	170 pg/mL
